Source: ChEMBL document CHEMBL2177074, “Variation of the net charge, lipophilicity, and side chain flexibility in Dmt(1)-DALDA: Effect on Opioid Activity and Biodistribution” (J Med Chem, 2012)
pIC50, pKi: −log10 of the molar value. The source made the active and inactive calls. Non-standard residues stand in square brackets, D forms with d. Residues, ends and D or L forms follow the SMILES beside them. Dmt = Cc1cc(O)cc(C)c1C[C@H](N)C(=O)O; dCit = NC(=O)NCCC[C@@H](N)C(=O)O; NMeNle = CCCC[C@H](NC)C(=O)O; Nle = CCCC[C@H](N)C(=O)O

Legend:
[1] = target: Kappa-type opioid receptor (Cavia porcellus, UniProt P41144); assay: Displacement of [3H]U69,593 from kappa opioid receptor in guinea pig ileum membranes after 2 hrs; assay type: cell membranes, Membrane
[2] = target: Delta-type opioid receptor (Mus musculus, UniProt P32300); assay: (§1) Agonist activity at delta opioid receptor in mouse vas deferens; assay type: functional, tissue-based
How it was run: (§2)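 Isolated tissue bioassays: mouse vas deferens and guinea pig ileum preparations. A [Leu5]enkephalin dose-response curve was run as standard on each preparation, and test IC50 values were normalized against it.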

[3] = target: Delta-type opioid receptor (Rattus norvegicus, UniProt P33533); assay: Displacement of [3H]DSLET from delta opioid receptor in rat brain membranes after 2 hrs; assay type: cell membranes
[4] = target: Mu-type opioid receptor (Rattus norvegicus, UniProt P33535); assay: Displacement of [3H]DAMGO from mu opioid receptor in rat brain membranes after 2 hrs; assay type: cell membranes
[5] = target: Mu-type opioid receptor (Cavia porcellus) (UniProt P97266); assay: (§3) Agonist activity at mu opioid receptor in guinea pig ileum; assay type: functional, tissue-based; how it was run: as §2
[6] = tested on: Mus musculus; assay: Antinociceptive activity in sc dosed CD1 mouse assessed as thermal-stimulus induced tail flick latency after 1 hr; assay type: functional
How it was run: (§4)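 Male CD-1 mice (25–35 g) dosed s.c. at 10 µl/g. Radiant-heat tail-flick latency measured with a 10 s cut-off and expressed as %MPE. At least three doses, 5–6 mice per dose.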

[7] = tested on: Mus musculus; assay: Antinociceptive activity in sc dosed CD1 mouse assessed as thermal-stimulus induced tail flick latency after 2 to 3 hrs; assay type: functional, organism-based; how it was run: as §4
[8] = Metabolic stability in mouse brain assessed as compound recovery after 2 hrs; assay type: ADME, tissue-based; conditions: read-out: Stability
How it was run: (§5)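 100 µg unlabelled peptide in Krebs-Henseleit buffer pH 7.4 incubated at 37 °C with shaking, in 250 µl mouse plasma or brain homogenate (150 µg protein). Aliquots quenched with TFA, heated 5 min at 95 °C, then centrifuged. Supernatants analysed by UPLC or HPLC (210 nm); recovery measured after 2 h.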

[9] = tested on: Brain; assay: Blood brain barrier transport in ICR-CD1 mouse brain assessed as brain efflux rate coefficient at 30000 cpm/uL, iv; assay type: ADME, organism-based; conditions: in vivo
[10] = tested on: Mus musculus; assay: Antinociceptive activity in CD1 mouse assessed as thermal-stimulus induced tail flick latency at 1 umol/kg, ip up to 120 mins; assay type: functional, organism-based
[11] = Metabolic stability in mouse plasma assessed as compound recovery after 2 hrs; assay type: ADME, cell-free; conditions: read-out: Stability; how it was run: as §5
[12] = tested on: Brain; assay: Blood brain barrier transport in ICR-CD1 mouse brain assessed as unidirectional initial influx rate at 30000 cpm/uL, iv; assay type: ADME, organism-based; conditions: in vivo
[13] = tested on: Serum; assay: Biodistribution in ICR-CD1 mouse serum at 30000 cpm/uL, iv after 15 mins; assay type: ADME, organism-based; conditions: in vivo, 0.25 h
How it was run: (§6)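 After intravenous 125I-peptide, kidneys, liver and other organs collected immediately after brain dissection, weighed and gamma-counted. Serum obtained by centrifugation at 10 000 × g for 15 min. Results expressed as % of injected dose per g tissue, normalized to body weight.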

[14] = tested on: Mus musculus; assay: Antinociceptive activity in sc dosed CD1 mouse assessed as thermal-stimulus induced tail flick latency after 1 hr relative to morphine; assay type: functional; how it was run: as §4
[15] = tested on: Mus musculus; assay: Antinociceptive activity in CD1 mouse assessed as thermal-stimulus induced tail flick latency at 1 umol/kg, ip after 45 to 60 mins; assay type: functional, organism-based
[16] = target: Mu-type opioid receptor (Cavia porcellus, UniProt P97266); assay: as §3; assay type: functional, tissue-based; how it was run: as §2
[17] = tested on: Mus musculus; assay: Antinociceptive activity in CD1 mouse assessed as AUC of thermal-stimulus induced tail flick latency assessed per min at 1 umol/kg, ip up to 120 mins; assay type: functional
[18] = tested on: Liver; assay: Biodistribution in ICR-CD1 mouse liver at 30000 cpm/uL, iv; assay type: ADME, organism-based; conditions: in vivo; how it was run: as §6
[19] = tested on: Mus musculus; assay: Antinociceptive activity in sc dosed CD1 mouse assessed as thermal-stimulus induced tail flick latency after 30 mins; conditions: 0.5 h
[20] = tested on: Mus musculus; assay: Antinociceptive activity in CD1 mouse assessed as thermal-stimulus induced tail flick latency at 1 umol/kg, ip after 60 mins; assay type: functional, organism-based
[21] = tested on: Mus musculus; assay: Antinociceptive activity in sc dosed CD1 mouse assessed as thermal-stimulus induced tail flick latency; assay type: functional; how it was run: as §4
[22] = tested on: Mus musculus; assay: Antinociceptive activity in sc dosed CD1 mouse assessed as thermal-stimulus induced tail flick latency after 6 to 7 hrs; assay type: functional, organism-based; how it was run: as §4
[23] = tested on: Mus musculus; assay: Antinociceptive activity in sc dosed CD1 mouse assessed as thermal-stimulus induced tail flick latency after 2 hrs; assay type: functional; how it was run: as §4
[24] = tested on: Mus musculus; assay: Antinociceptive activity in CD1 mouse assessed as thermal-stimulus induced tail flick latency at 1 umol/kg, ip after 45 mins; assay type: functional, organism-based
[25] = tested on: Kidney; assay: Biodistribution in ICR-CD1 mouse kidney at 30000 cpm/uL, iv; assay type: ADME, organism-based; conditions: in vivo; how it was run: as §6
[26] = Half life in sheep blood; assay type: ADME, cell-free, Ovis aries, Plasma
[27] = target: Delta-type opioid receptor (Mus musculus) (UniProt P32300); assay: as §1; assay type: functional, tissue-based; how it was run: as §2
Delta-type opioid receptor (Mus musculus), sequence (P32300 whole entry): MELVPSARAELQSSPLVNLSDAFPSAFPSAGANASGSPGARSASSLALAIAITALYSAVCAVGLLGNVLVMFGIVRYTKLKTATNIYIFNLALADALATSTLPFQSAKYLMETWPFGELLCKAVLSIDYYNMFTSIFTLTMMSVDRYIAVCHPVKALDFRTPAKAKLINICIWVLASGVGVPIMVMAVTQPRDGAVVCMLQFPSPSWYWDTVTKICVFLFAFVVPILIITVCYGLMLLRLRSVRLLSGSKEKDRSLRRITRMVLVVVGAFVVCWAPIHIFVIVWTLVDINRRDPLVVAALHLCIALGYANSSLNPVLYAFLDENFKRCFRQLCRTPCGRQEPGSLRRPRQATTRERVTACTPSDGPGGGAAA

Delta-type opioid receptor (Mus musculus, UniProt P32300), sequence (P32300 whole entry): as above
Mu-type opioid receptor (Rattus norvegicus, UniProt P33535), sequence (P33535 whole entry): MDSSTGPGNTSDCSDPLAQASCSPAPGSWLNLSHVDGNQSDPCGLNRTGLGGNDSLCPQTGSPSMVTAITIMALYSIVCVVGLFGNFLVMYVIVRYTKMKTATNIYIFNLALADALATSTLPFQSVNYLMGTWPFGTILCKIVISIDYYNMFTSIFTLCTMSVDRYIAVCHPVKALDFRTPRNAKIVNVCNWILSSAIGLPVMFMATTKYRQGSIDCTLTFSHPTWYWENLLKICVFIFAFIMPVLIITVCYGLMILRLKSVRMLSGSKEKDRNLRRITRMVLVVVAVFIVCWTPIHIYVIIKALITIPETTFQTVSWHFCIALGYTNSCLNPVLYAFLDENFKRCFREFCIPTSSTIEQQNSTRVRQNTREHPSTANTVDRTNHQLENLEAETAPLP
Mu-type opioid receptor (Cavia porcellus, UniProt P97266), sequence (P97266 whole entry): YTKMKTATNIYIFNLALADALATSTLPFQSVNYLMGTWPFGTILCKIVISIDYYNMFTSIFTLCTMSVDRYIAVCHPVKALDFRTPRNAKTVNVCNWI
Kappa-type opioid receptor, sequence (P41144 whole entry): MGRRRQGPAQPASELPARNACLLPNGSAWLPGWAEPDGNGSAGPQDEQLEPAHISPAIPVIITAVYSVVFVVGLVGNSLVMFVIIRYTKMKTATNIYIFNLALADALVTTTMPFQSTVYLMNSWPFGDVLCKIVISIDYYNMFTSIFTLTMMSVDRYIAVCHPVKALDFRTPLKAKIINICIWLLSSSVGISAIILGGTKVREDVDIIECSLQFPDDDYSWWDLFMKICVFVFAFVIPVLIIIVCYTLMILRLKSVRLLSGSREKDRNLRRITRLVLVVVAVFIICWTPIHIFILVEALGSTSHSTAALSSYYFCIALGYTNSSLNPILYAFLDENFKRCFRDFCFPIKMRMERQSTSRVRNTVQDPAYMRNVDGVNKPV
Delta-type opioid receptor (Rattus norvegicus, UniProt P33533), sequence (P33533 whole entry): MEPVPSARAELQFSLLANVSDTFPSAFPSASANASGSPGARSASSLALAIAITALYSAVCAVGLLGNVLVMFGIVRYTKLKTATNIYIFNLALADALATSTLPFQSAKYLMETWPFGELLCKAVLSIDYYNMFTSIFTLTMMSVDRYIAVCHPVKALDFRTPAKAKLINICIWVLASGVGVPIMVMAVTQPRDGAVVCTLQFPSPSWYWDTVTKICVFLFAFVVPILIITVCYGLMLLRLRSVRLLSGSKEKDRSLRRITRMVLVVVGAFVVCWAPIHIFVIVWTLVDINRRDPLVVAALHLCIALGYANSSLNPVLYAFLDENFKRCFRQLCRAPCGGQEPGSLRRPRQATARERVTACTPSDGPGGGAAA
Mu-type opioid receptor (Cavia porcellus), sequence (P97266 whole entry): as the sequence (P97266 whole entry) above

Row | Structure (SMILES) | pKi [1] | pIC50 [2] | pKi [3] | pKi [4] | remaining at 2 h [8] | Activity [9] | Activity [10] | remaining at 2 h [11] | Kin [12] | Drug uptake [13] | pIC50 [16] | Activity [17] | further results
1 | CCCC[C@@H](C(N)=O)N1Cc2ccccc2C[C@H](NC(=O)[C@@H](CCCNC(N)=O)NC(=O)[C@@H](N)Cc2c(C)cc(O)cc2C)C1=O | 7.95 | 8.94 | 8.50 | 9.03 |  |  |  |  |  |  |  |  | IC35 [5]: 0.78 nM
2 | Cc1cc(O)cc(C)c1C[C@H](N)C(=O)N[C@H](CCCNC(N)=O)C(=O)N[C@@H](Cc1ccccc1)C(=O)N(C)[C@@H](CCCCN)C(N)=O | 7.94 | 8.36 | 7.41 | 9.03 | 95% | 0.01 min⁻¹ | Active | 104% | 11.35 µL/g/min | Active | 9.00 | 1412 %.min | ED50 [6]: 0.16 µmol/kg; Activity [7]: Active; Ratio [14]: 41; Activity [15]: Active
3 | CCCC[C@H](NC(=O)[C@H](Cc1ccccc1)NC(=O)[C@@H](CCCN=C(N)N)NC(=O)[C@@H](N)Cc1c(C)cc(O)cc1C)C(N)=O (H-[Dmt][dR]F[Nle]-NH2) | 7.79 | 8.21 | 7.82 | 9.64 | 104% | -0.039 min⁻¹ |  | 90.2% | 8.48 µL/g/min | Active | 8.66 |  | Drug uptake [18]: Active
4 | CN1CC[C@]23c4c5ccc(O)c4O[C@H]2[C@@H](O)C=C[C@H]3[C@H]1C5 [MORPHINE] |  |  |  |  |  |  |  |  |  |  |  | 66 %.min | ED50 [19]: 6.6 µmol/kg
5 | CCCC[C@H](NC(=O)[C@H](Cc1ccccc1)NC(=O)[C@@H](CCCNC(=N)N)NC(=O)[C@@H](N)Cc1c(C)cc(O)cc1C)C(N)=O (H-[Dmt][dR]F[Nle]-NH2) |  |  |  |  |  |  | Active |  |  |  |  | 65 %.min | Activity [20]: Active; ED50 [21]: > 6 µmol/kg
6 | CCCC[C@@H](C(N)=O)N(C)C(=O)[C@H](Cc1ccccc1)NC(=O)[C@@H](CCCNC(N)=O)NC(=O)[C@@H](N)Cc1c(C)cc(O)cc1C (H-[Dmt][dCit]F[NMeNle]-NH2) | < 8.00 | 8.82 | 8.30 | 8.53 |  |  |  |  |  |  | 9.19 |  | 
7 | Cc1cc(O)cc(C)c1C[C@H](N)C(=O)N[C@H](CCCNC(=N)N)C(=O)N[C@@H](Cc1ccccc1)C(=O)N(C)[C@@H](CCCCN)C(N)=O | 7.25 | 8.15 | 6.51 | 9.59 | 94% | 0.028 min⁻¹ | Active | 112% | 18.11 µL/g/min | Active | 8.08 |  | Activity [22]: Dose-dependent effect; ED50 [23]: 0.13 µmol/kg; Activity [15]: Active
8 | CCCC[C@@H](C(N)=O)N1Cc2ccccc2C[C@H](NC(=O)[C@@H](CCCN=C(N)N)NC(=O)[C@@H](N)Cc2c(C)cc(O)cc2C)C1=O | 8.95 | 8.51 | 8.13 | 9.37 |  |  |  |  |  |  | 8.84 |  | 
9 | Cc1cc(O)cc(C)c1C[C@H](N)C(=O)N[C@H](CCCNC(N)=O)C(=O)N[C@@H](Cc1ccccc1)C(=O)N[C@@H](CCCCN)C(N)=O | 7.68 | 8.85 | 7.30 | 9.24 | 96.2% | 0.027 min⁻¹ | Active | 98.3% | 14.91 µL/g/min | Active | 9.51 | 521 %.min | ED50 [6]: 0.23 µmol/kg; Activity [7]: Active; Drug uptake [18]: Active; Activity [24]: Active; Ratio [14]: 29; Activity [20]: Active; Drug uptake [25]: Active
10 | CCCC[C@@H](C(N)=O)N(C)C(=O)[C@H](Cc1ccccc1)NC(=O)[C@@H](CCCN=C(N)N)NC(=O)[C@@H](N)Cc1c(C)cc(O)cc1C | 7.84 | 8.82 | 7.80 | 9.59 |  |  |  |  |  |  | 8.36 |  | 
11 | Cc1cc(O)cc(C)c1C[C@H](N)C(=O)N[C@H](CCCNC(=N)N)C(=O)N[C@H]1Cc2ccccc2CN(CC(N)=O)C1=O |  |  |  |  |  |  | Active |  |  |  |  | 253 %.min | ED50 [6]: 0.47 µmol/kg; Activity [22]: Dose-dependent effect; Ratio [14]: 14
12 | Cc1cc(O)cc(C)c1C[C@H](N)C(=O)N[C@H](CCCN=C(N)N)C(=O)N[C@H]1Cc2ccccc2CN(CC(N)=O)C1=O |  |  |  |  | 99.6% | 0.096 min⁻¹ |  | 107% | 14.89 µL/g/min | Active |  |  | Drug uptake [25]: Active
13 | C[C@@H](NC(=O)[C@@H](N)Cc1ccc(O)cc1)C(=O)N[C@@H](Cc1ccccc1)C(=O)NCC(=O)N[C@@H](Cc1ccc(O)cc1)C(=O)N1CCC[C@H]1C(=O)N[C@@H](CO)C(N)=O [DERMORPHIN] |  |  |  |  |  |  |  |  |  |  |  | 46 %.min | 
14 | CCCC[C@H](NC(=O)[C@H](Cc1ccccc1)NC(=O)[C@@H](CCCNC(N)=O)NC(=O)[C@@H](N)Cc1c(C)cc(O)cc1C)C(N)=O (H-[Dmt][dCit]F[Nle]-NH2) | 7.01 | 8.33 | 8.40 | 9.10 |  |  |  |  |  |  | 9.05 |  | 
15 | Cc1cc(O)cc(C)c1C[C@H](N)C(=O)N[C@H](CCCNC(=N)N)C(=O)N[C@@H](Cc1ccccc1)C(=O)N[C@@H](CCCCN)C(N)=O |  |  |  |  | 103% | 0.058 min⁻¹ | Active | 94.7% | 9.44 µL/g/min | Active |  | 750 %.min | Activity [22]: Dose-dependent effect; ED50 [23]: 0.15 µmol/kg; half-life [26]: 1.8 h; Activity [20]: Active; Drug uptake [25]: Active
16 | Cc1cc(O)cc(C)c1C[C@H](N)C(=O)N[C@H](CCCNC(N)=O)C(=O)N[C@H]1Cc2ccccc2CN([C@@H](CCCCN)C(N)=O)C1=O |  | 6.00 | 7.24 | 8.58 |  |  |  |  |  |  | 7.31 |  | 
17 | Cc1cc(O)cc(C)c1C[C@H](N)C(=O)N[C@H](CCCNC(=N)N)C(=O)N[C@H]1Cc2ccccc2CN([C@@H](CCCCN)C(N)=O)C1=O |  |  | 7.41 | 9.21 |  |  |  |  |  |  | 7.12 |  | IC25 [27]: 64 nM
